Here are results for eight compounds from ChEMBL document CHEMBL1136719, “[(3-Chlorophenyl)piperazinylpropyl]pyridazinones and analogues as potent antinociceptive agents” (2003).

Holding throughout (assay type): functional
The test system of experiment [1] is Mus musculus. Put plainly: Antinociceptive effect expressed as licking latency determined at 20 mg/kg after 60 minutes of subcutaneous administration in the mouse hotplate test. In short, it runs like this:
(§1)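 Male Swiss albino mice (23-30 g) were placed on a plate held at 52.5 ± 0.1 °C. Fore or hind paw licking was the endpoint. Latency was timed before dosing and at intervals up to 60 min after, with a 45 s cutoff. Mice scoring below 12 or over 18 s in the pretest were excluded. Compounds were given in saline or 1% CMC at 10 mL/kg sc or po.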

Experiment [2] deals with Mus musculus. Briefly: Percentage of antagonism exerted by reserpine at 2 mg/kg.
For experiment [3], the system named is Mus musculus. Briefly: Maximal analgesic dose required to cause antinociceptive effect in the mouse hot plate method by subcutaneous administration. (In hot-plate and tail-flick tests a longer latency is read as antinociception.)
The subject of experiment [4] is Mus musculus. Briefly: Antinociceptive effect expressed as licking latency determined at 20 mg/kg after 30 minutes of subcutaneous administration in the mouse hotplate test. In short, it runs like this:
as §1

In experiment [5] the test system is Mus musculus. Briefly: Minimal nontoxic dose in the mouse hot plate method by subcutaneous administration.
Experiment [6] relates to Mus musculus. Put plainly: Antinociceptive effect expressed as licking latency determined at 20 mg/kg after 45 minutes of subcutaneous administration in the mouse hotplate test. The gist of the method: as §1
The subject of experiment [7] is Mus musculus. Put plainly: Percentage of analgesic efficacy compared to morphine at 8 mg/kg. In short, it runs like this: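 Analgesic efficacy was measured in the mouse hot-plate test (52.5 °C, paw-licking latency) at the maximal analgesic dose. It is expressed as a percentage of the maximal effect of morphine (8 mg/kg sc), which is taken as 100%.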
In experiment [8] the test system is Mus musculus. Briefly: Antinociceptive effect expressed as licking latency determined at 20 mg/kg after 15 minutes of subcutaneous administration in the mouse hotplate test. The gist of the method: as §1
The species entered for experiment [9] is Mus musculus. Put plainly: Antinociceptive effect determined before treatment in the mouse hotplate test. Also on record: unit not given beside the values. In short, it runs like this: as §1
Experiment [10] relates to Mus musculus. Put plainly: Antinociceptive effect expressed as licking latency determined at 3 mg/kg after 45 minutes of subcutaneous administration in the mouse hotplate test. In short, it runs like this:
as §1

The test system of experiment [11] is Mus musculus. Put plainly: Antinociceptive effect expressed as licking latency determined at 3 mg/kg after 15 minutes of subcutaneous administration in the mouse hotplate test. In short, it runs like this:
as §1

Experiment [12] deals with Mus musculus. Put plainly: Antinociceptive effect expressed as licking latency determined at 3 mg/kg after 60 minutes of subcutaneous administration in the mouse hotplate test. In short, it runs like this: as §1
The subject of experiment [13] is Mus musculus. Briefly: Antinociceptive effect expressed as licking latency determined at 3 mg/kg after 30 minutes of subcutaneous administration in the mouse hotplate test. In short, it runs like this:
as §1

Experiment [14] deals with Mus musculus. Put plainly: Maximal analgesic dose required to cause antinociceptive effect in the mouse hot plate method by oral administration.
Experiment [15] concerns Mus musculus. Briefly: Antinociceptive effect expressed as licking latency determined at 10 mg/kg after 45 minutes of oral administration in the mouse hotplate test. In short, it runs like this:
as §1

Experiment [16] has as its system Mus musculus. Put plainly: Antinociceptive effect expressed as licking latency determined at 10 mg/kg after 15 minutes of oral administration in the mouse hotplate test. The gist of the method: as §1
Experiment [17] has as its system Mus musculus. Briefly: Antinociceptive effect expressed as licking latency determined at 10 mg/kg after 60 minutes of oral administration in the mouse hotplate test. The gist of the method:
as §1

For experiment [18], the system named is Mus musculus. Briefly: Antinociceptive effect expressed as licking latency determined at 10 mg/kg after 30 minutes of oral administration in the mouse hotplate test. The gist of the method: as §1
Experiment [19] concerns Mus musculus. Put plainly: Antinociceptive effect expressed as licking latency determined at 1 mg/kg after 30 minutes of subcutaneous administration in the mouse hotplate test. The gist of the method: as §1
Experiment [20] relates to Mus musculus. Put plainly: Antinociceptive effect expressed as licking latency determined at 1 mg/kg after 60 minutes of subcutaneous administration in the mouse hotplate test. The gist of the method:
as §1

The subject of experiment [21] is Mus musculus. Briefly: Antinociceptive effect expressed as licking latency determined at 1 mg/kg after 15 minutes of subcutaneous administration in the mouse hotplate test. The gist of the method:
as §1

The test system of experiment [22] is Mus musculus. Put plainly: Antinociceptive effect expressed as licking latency determined at 1 mg/kg after 45 minutes of subcutaneous administration in the mouse hotplate test. The gist of the method:
as §1

The test system of experiment [23] is Mus musculus. Put plainly: Antinociceptive effect expressed as licking latency determined at 6 mg/kg after 30 minutes of subcutaneous administration in the mouse hotplate test. The gist of the method: as §1
In experiment [24] the test system is Mus musculus. Put plainly: Antinociceptive effect expressed as licking latency determined at 6 mg/kg after 15 minutes of subcutaneous administration in the mouse hotplate test. In short, it runs like this: as §1
In experiment [25] the test system is Mus musculus. Briefly: Antinociceptive effect expressed as licking latency determined at 6 mg/kg after 60 minutes of subcutaneous administration in the mouse hotplate test. In short, it runs like this: as §1
Experiment [26] relates to Mus musculus. Put plainly: Antinociceptive effect expressed as licking latency determined at 6 mg/kg after 45 minutes of subcutaneous administration in the mouse hotplate test. The gist of the method:
as §1

Experiment [27] relates to Mus musculus. Put plainly: Antinociceptive effect expressed as licking latency determined at 8 mg/kg after 60 minutes of subcutaneous administration in the mouse hotplate test. In short, it runs like this: (§2)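 Male Swiss albino mice (23-30 g), acclimatised 24 h at 23 ± 1 °C. Dosed sc in 10 mL kg⁻¹ of saline, 1% carboxymethylcellulose, or saline + DMSO 2:1 vehicle. Placed on a 52.5 ± 0.1 °C hot plate, timed to fore or hind paw licking. Pretest latency had to be 12–18 s. Cutoff was 45 s. Latency was read before dosing and at 15, 30, 45 and 60 min after.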

In experiment [28] the test system is Mus musculus. Briefly: Antinociceptive effect expressed as licking latency determined at 8 mg/kg after 45 minutes of subcutaneous administration in the mouse hotplate test. The gist of the method: as §2
Experiment [29] has as its system Mus musculus. Briefly: Antinociceptive effect expressed as licking latency determined at 8 mg/kg after 30 minutes of subcutaneous administration in the mouse hotplate test. In short, it runs like this:
as §2

Experiment [30] relates to Mus musculus. Put plainly: Antinociceptive effect expressed as licking latency determined at 8 mg/kg after 15 minutes of subcutaneous administration in the mouse hotplate test. The gist of the method:
as §2

With `Cc1noc2c(-c3ccccc3)nn(CCCN3CCN(c4cccc(Cl)c4)CC3)c(=O)c12`, the Licking latency in the experiment on Mus musculus [1] was determined as 29.3; in the experiment on Mus musculus [4], 34.5; in the experiment with Mus musculus [6] it was 31.2; in the experiment with Mus musculus [8] it was 19.6. This compound yielded an Antagonism with Mus musculus [2] of 100%. In the experiment on Mus musculus [3], the MAD worked out at 0.3 mg/kg. In the experiment on Mus musculus [5], this compound returned an MNTD of 60 mg/kg. Also, the Analgesic effect in the experiment with Mus musculus [7] turned out to be 104%. Further, the Activity in the experiment listed under Mus musculus [9] is 14.6.
With `CC(=O)c1c(C)nn(CCCN2CCN(c3cccc(Cl)c3)CC2)c(=O)c1N`, the Licking latency in the experiment on Mus musculus [10] is given as 34.3; in the experiment on Mus musculus [11], 23.7; with Mus musculus [12], 32.7; with Mus musculus [13], 33.2. The Antagonism in the experiment on Mus musculus [2] was 0%. For the same compound, the MAD in the experiment with Mus musculus [3] was found to be 0.1 mg/kg. The compound further gave an MNTD in the experiment with Mus musculus [5] of 20 mg/kg. This compound also displayed an Analgesic effect with Mus musculus [7] of 100%. This compound returned an Activity in the experiment listed under Mus musculus [9] of 15.5.
For `Cc1onc2c(=O)n(CCCN3CCN(c4cccc(Cl)c4)CC3)nc(-c3ccccc3)c12`, in the experiment on Mus musculus [14], the MAD turned out to be 1 mg/kg. In the experiment with Mus musculus [2], this compound showed an Antagonism of 94%. Also, the MNTD in the experiment with Mus musculus [5] stood at 50 mg/kg. Besides, the Licking latency with Mus musculus [15] is on record as 19.1; with Mus musculus [16], 20.8; in the experiment on Mus musculus [17], 16.6; with Mus musculus [18], 25.1. The Analgesic effect in the experiment on Mus musculus [7] amounted to 75%. The Activity in the experiment listed under Mus musculus [9] is reported as 15.1.
Consider `CCOC(=O)c1nn(CCCN2CCN(c3cccc(Cl)c3)CC2)c(=O)c2noc(C)c12`, for which the Licking latency in the experiment with Mus musculus [1] was 17.8; in the experiment on Mus musculus [4], 23.8; in the experiment with Mus musculus [6], 23.2; in the experiment with Mus musculus [8], 22.2. The Antagonism in the experiment with Mus musculus [2] is reported as 0%. This compound also came in with an MAD in the experiment with Mus musculus [3] of 10 mg/kg. In the experiment on Mus musculus [5], this compound showed an MNTD of 40 mg/kg. This compound also displayed an Analgesic effect in the experiment with Mus musculus [7] of 71%. Further, the Activity in the experiment filed under Mus musculus [9] was found to be 16.
Take `C=Cc1c(C)nn(CCCN2CCN(c3cccc(Cl)c3)CC2)c(=O)c1N`: the Antagonism in the experiment on Mus musculus [2] turned out to be 61%. The compound also registered an MAD with Mus musculus [3] of 0.1 mg/kg. Further, the Licking latency in the experiment on Mus musculus [19] came out at 33.5; in the experiment with Mus musculus [20] it was 22.6; with Mus musculus [21] it was 21.3; in the experiment with Mus musculus [22], 28.2. The compound also returned an MNTD with Mus musculus [5] of 20 mg/kg. Moreover, the Analgesic effect in the experiment on Mus musculus [7] was 100%. For the same compound, the Activity in the experiment listed under Mus musculus [9] is listed as 14.2.
Consider `Cc1nn(CCCN2CCN(c3cccc(Cl)c3)CC2)c(=O)c(N)c1C(C)O` (configuration not stated), for which the Licking latency with Mus musculus [23] turned out to be 33.7; in the experiment with Mus musculus [24] it was 22.4; in the experiment with Mus musculus [25] it was 23.3; in the experiment with Mus musculus [26], 29.3. Also, the Antagonism with Mus musculus [2] is recorded as 100%. This compound came in with an MAD in the experiment on Mus musculus [3] of 0.3 mg/kg. In the experiment on Mus musculus [5], the MNTD was 40 mg/kg. Besides, the Analgesic effect in the experiment on Mus musculus [7] stood at 101%. The compound also returned an Activity in the experiment filed under Mus musculus [9] of 14.5.
For `Cc1nn(CCCN2CCN(c3cccc(Cl)c3)CC2)c(=O)c2noc(C)c12`, the Licking latency was 17.6 in the experiment on Mus musculus [1], 24 in the experiment with Mus musculus [4], 22.6 in the experiment on Mus musculus [6] and 18 with Mus musculus [8]. This compound gave an Antagonism with Mus musculus [2] of 92%. Moreover, in the experiment with Mus musculus [3], the MAD worked out at 10 mg/kg. In addition, the MNTD in the experiment with Mus musculus [5] amounted to 40 mg/kg. The compound further displayed an Analgesic effect in the experiment on Mus musculus [7] of 72%. In addition, the Activity in the experiment filed under Mus musculus [9] is given as 16.6.
As to `CN1CC[C@]23c4c5ccc(O)c4O[C@H]2[C@@H](O)C=C[C@H]3[C@H]1C5` [MORPHINE], the Antagonism with Mus musculus [2] stood at 0%. In addition, the MAD in the experiment on Mus musculus [3] amounted to 0.2 mg/kg. In addition, the Licking latency is reported as 23.8 in the experiment on Mus musculus [27], 26.4 in the experiment on Mus musculus [28], 28.7 in the experiment with Mus musculus [29] and 24.5 with Mus musculus [30]. In the experiment on Mus musculus [5], this compound gave an MNTD of 30 mg/kg. The compound also had an Analgesic effect in the experiment on Mus musculus [7] of 100%. The compound further had an Activity in the experiment filed under Mus musculus [9] of 14.6.
